By inhibition is commonly meant the share of the control response that was lost under treatment. The AUC is concentration integrated over time. In general, Cmax refers to the peak of the concentration-time curve. Usually half-life stands for the time in which the quantity being followed falls by half. As usually defined, the clearance is a measure of how efficiently the substance is removed, as volume per time. As a reminder, the IC50 is the concentration at which inhibition is half-maximal.

The text below walks through data of ChEMBL document CHEMBL2062375, “Discovery of an orally efficacious inhibitor of anaplastic lymphoma kinase” (J Med Chem, 2012).

Series [1] addresses Mitogen-activated protein kinase kinase kinase kinase 2 (Homo sapiens) (UniProt Q12851). The following applies: 1 uM.
Series [2] in a line: AUC in SCID mouse at 10 mg/kg, po. Also noted: dose 10 mg/kg, route oral. The conditions noted are these: plasma. The format is ADME, organism-based. An outline of the steps: (§1)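 Mouse PK. IV via the lateral tail vein in 3% DMSO/30% Solutol/67% PBS, or oral gavage in 100% PEG400, 100 μL dose volume, after an overnight fast. Trunk blood was taken from three mice per time point over 6 h. Plasma was acetonitrile-precipitated and analysed by LC-MS/MS. Parameters were derived noncompartmentally.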

Series [3] can be described thus: Cmax in CD-1 mouse at 10 mg/kg, po. Also on record: dose 10 mg/kg, route oral. The following applies: in vivo. The format is ADME, organism-based. An outline of the steps:
as §1

Series [4] concerns KARPAS-299. Kind of series: Antitumor activity against human KARPAS299 cells expressing NPM-ALK xenografted in SCID mouse assessed as tumor regression administered as po bid for 12 days. The format is functional, organism-based. An outline of the steps:
(§2)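 Female SCID/beige mice, 6–8 weeks old, implanted sc in the left flank with exponentially growing Karpas-299 cells. At about 600 mm³ tumours, mice were randomized (8–10/group) and given PEG400 vehicle or compound orally b.i.d., 100 μL, for 12 days. Tumour volume (0.5236LW(L+W)/2) and body weight were recorded every 2–3 days; Mann–Whitney test. Plasma and tumour levels were measured by LC-MS/MS 2 h after the final dose, mean ± SEM.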
For orientation: Xenograft models place foreign cells or tissue in a host animal.

Series [5] has as its system Rattus norvegicus. The experiment in a line: Ratio of AUC (0 to 12 h) at 10 mg/kg, po to AUC (0 to 12 h) at 100 mg/kg, po in rat. The conditions noted are these: in vivo. The series is classed as ADME, organism-based. An outline of the steps:
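Oral dose-escalation PK study in rats at 10, 30, 55 and 100 mg/kg. […] The ratio compares the 10 mg/kg value with the 100 mg/kg value.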

Series [6] concerns KARPAS-299. Kind of series: Antitumor activity against human KARPAS299 cells expressing NPM-ALK xenografted in SCID mouse assessed as tumor regression at 30 mg/kg, po bid for 12 days. The format is functional, organism-based. Also noted: dose 30 mg/kg. An outline of the steps: as §2
Series [7] has as its target Tyrosine-protein kinase Fes/Fps (Homo sapiens, UniProt P07332). The conditions noted are these: 1 uM.
Series [8] can be described thus: Half life in Sprague-Dawley rat at 10 mg/kg, po. The format is ADME, organism-based. Also noted: dose 10 mg/kg, route oral. The conditions noted are these: in vivo. An outline of the steps: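 Rat PK. IV via the lateral tail vein, 1 mL/kg in 3% DMSO/30% Solutol/67% PBS, or oral gavage at 5 mL/kg in 40% HPβCD, after an overnight fast. Serial tail-vein blood was taken into heparin over 6 h. Plasma was acetonitrile-precipitated and analysed by LC-MS/MS. Parameters were noncompartmental, n = 3, mean ± SEM.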

For series [9], the target named is Protein-tyrosine kinase 6 (Homo sapiens, UniProt Q13882). The following applies: 1 uM.
Series [10] is described as follows: AUC in cynomolgus monkey at 1 mg/kg, iv. The conditions noted are these: plasma. Also noted: dose 1 mg/kg, route intravenous. The series is classed as ADME, organism-based, Macaca fascicularis. An outline of the steps: (§3)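 Dog and monkey PK. IV 0.5 mL/kg in 40% HPβCD via the saphenous vein. Oral dosing was 1 mL/kg by gavage in dogs and 2 mL/kg by nasogastric tube in monkeys, after an overnight fast. Serial femoral-vein blood was taken into heparin over 24 h. Plasma was acetonitrile-precipitated and analysed by LC-MS/MS. Parameters were noncompartmental, n = 3, mean ± SEM.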

The nature of series [11]: Plasma clearance in Sprague-Dawley rat at 1 mg/kg, iv. The series is classed as ADME, organism-based. Also noted: dose 1 mg/kg, route intravenous. An outline of the steps:
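IV PK: rats via lateral tail vein (1 mL/kg; 3% DMSO/30% Solutol/67% PBS), serial tail-vein blood over 6 h. Dogs and monkeys via saphenous vein (0.5 mL/kg in 40% HPβCD), femoral-vein blood over 24 h. Acetonitrile protein precipitation, LCMS/MS; noncompartmental parameters from individual animals, n = 3, mean ± SEM.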

Series [12] can be described thus: Plasma concentration in SCID/beige mouse xenografted with human KARPAS299 cells expressing NPM-ALK at 10 mg/kg, po bid after 2 hrs post last dose by LC-MS/MS analysis. The format is ADME, organism-based, KARPAS-299. Also on record: dose 10 mg/kg, route oral. An outline of the steps: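 Female SCID/beige mice (6–8 weeks), Karpas-299 cells implanted sc in left flank; at ~600 mm³ randomized (8–10/group), dosed orally in PEG400, 100 μL, b.i.d. for 12 days. Body weight every 2–3 days; plasma and tumor sampled 2 h after final dose, drug by LCMS/MS; Mann–Whitney rank sum statistics.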

Series [13] in a line: Half life in cynomolgus monkey at 10 mg/kg, po. The series is classed as ADME, organism-based, Macaca fascicularis. Also on record: dose 10 mg/kg, route oral. The conditions noted are these: in vivo. An outline of the steps: as §3
The target in series [14] is Serine/threonine-protein kinase Chk2 (Homo sapiens, UniProt O96017). Kind of series: Inhibition of human CHK2. An outline of the steps:
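Commercial activity-assay panel of 259 kinases. Each kinase was first screened at 1 μM, and those inhibited by ≥90% went on to full IC50 determination.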

For series [15], the target named is Ribosomal protein S6 kinase alpha-1 (Homo sapiens, UniProt Q15418). The experiment in a line: Inhibition of human Rsk1. An outline of the steps:
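Millipore KinaseProfiler activity assays on a 259-kinase panel; kinases inhibited by ≥90% at 1 μM then taken to full IC50 determination.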

Activity calls are given as the source filed them. No cut-off for these calls is given here. A value given as a limit tells only on which side of the number the result lay.

Tyrosine-protein kinase Fes/Fps, sequence (P07332 whole entry): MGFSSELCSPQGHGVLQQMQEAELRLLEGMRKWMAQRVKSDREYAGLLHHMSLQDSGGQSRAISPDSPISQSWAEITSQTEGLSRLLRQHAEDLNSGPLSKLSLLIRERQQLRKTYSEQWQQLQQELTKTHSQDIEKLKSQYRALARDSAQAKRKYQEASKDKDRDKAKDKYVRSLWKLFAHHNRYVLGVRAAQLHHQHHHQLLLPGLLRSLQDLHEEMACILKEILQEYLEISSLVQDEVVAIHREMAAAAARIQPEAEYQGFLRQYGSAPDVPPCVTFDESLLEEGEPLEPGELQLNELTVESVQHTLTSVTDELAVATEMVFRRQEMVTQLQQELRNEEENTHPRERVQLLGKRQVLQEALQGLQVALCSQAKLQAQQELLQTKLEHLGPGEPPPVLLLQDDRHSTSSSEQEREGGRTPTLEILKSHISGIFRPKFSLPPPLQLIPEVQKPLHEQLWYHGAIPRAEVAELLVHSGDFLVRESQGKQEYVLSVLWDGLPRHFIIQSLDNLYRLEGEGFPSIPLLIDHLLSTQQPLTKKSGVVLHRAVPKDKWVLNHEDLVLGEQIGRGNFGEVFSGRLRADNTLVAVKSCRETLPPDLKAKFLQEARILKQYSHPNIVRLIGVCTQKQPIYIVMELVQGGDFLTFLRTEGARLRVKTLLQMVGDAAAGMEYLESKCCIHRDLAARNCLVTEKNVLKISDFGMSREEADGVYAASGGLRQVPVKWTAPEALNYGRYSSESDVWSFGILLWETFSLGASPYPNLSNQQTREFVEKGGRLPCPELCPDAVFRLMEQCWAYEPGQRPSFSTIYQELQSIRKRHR
Ribosomal protein S6 kinase alpha-1, sequence (Q15418 whole entry): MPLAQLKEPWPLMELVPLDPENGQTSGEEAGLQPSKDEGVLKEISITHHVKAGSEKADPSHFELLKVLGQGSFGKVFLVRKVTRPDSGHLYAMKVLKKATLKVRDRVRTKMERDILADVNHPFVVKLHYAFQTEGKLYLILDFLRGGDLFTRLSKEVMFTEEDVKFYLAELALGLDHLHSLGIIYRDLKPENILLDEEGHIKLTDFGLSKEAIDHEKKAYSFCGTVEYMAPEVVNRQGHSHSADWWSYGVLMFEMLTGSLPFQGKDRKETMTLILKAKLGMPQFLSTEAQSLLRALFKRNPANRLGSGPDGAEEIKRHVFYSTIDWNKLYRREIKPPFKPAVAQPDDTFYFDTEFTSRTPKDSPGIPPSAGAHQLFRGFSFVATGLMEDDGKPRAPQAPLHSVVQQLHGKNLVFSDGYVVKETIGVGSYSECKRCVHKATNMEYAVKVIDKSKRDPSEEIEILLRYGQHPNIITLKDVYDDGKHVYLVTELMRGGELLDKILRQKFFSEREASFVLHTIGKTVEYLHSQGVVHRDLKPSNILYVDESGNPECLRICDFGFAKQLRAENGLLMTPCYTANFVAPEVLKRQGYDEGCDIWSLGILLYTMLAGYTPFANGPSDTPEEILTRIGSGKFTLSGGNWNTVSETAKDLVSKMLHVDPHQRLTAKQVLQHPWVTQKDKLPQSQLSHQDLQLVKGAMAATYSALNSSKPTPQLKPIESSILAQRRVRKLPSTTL
Mitogen-activated protein kinase kinase kinase kinase 2 (Homo sapiens), sequence (Q12851 whole entry): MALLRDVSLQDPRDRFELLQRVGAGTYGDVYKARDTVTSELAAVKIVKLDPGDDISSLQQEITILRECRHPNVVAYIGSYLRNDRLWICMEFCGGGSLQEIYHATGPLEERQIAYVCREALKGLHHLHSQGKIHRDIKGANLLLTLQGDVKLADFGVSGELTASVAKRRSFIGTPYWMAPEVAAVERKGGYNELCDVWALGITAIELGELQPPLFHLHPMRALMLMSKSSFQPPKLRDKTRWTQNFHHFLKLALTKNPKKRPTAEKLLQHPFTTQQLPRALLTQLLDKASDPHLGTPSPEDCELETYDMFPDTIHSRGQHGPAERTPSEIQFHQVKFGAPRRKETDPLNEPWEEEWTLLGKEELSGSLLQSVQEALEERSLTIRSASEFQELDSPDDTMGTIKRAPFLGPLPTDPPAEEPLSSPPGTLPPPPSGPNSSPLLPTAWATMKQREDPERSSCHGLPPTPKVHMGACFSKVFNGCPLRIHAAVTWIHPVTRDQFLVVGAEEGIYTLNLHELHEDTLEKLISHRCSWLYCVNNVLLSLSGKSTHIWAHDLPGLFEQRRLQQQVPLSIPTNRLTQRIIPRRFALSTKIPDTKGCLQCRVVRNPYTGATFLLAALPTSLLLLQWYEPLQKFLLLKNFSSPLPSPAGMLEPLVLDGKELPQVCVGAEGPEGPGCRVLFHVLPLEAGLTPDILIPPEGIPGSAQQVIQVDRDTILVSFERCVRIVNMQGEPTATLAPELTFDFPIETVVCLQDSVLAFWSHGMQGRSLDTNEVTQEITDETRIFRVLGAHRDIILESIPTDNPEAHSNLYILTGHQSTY
Serine/threonine-protein kinase Chk2, sequence (O96017 whole entry): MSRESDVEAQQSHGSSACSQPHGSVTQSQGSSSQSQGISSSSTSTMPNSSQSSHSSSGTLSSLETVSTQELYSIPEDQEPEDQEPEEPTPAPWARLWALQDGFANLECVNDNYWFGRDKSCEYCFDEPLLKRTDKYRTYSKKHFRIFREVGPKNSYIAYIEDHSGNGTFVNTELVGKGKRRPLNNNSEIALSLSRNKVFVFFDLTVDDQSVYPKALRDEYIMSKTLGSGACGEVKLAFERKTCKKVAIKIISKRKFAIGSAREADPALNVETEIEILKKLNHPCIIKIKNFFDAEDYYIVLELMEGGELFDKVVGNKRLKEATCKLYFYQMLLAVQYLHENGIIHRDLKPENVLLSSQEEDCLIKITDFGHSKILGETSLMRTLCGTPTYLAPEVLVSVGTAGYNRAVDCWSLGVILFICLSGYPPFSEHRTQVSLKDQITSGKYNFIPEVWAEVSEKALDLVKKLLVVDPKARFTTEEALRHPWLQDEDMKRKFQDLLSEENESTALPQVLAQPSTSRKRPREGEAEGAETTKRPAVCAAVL
Protein-tyrosine kinase 6, sequence (Q13882 whole entry, looked up): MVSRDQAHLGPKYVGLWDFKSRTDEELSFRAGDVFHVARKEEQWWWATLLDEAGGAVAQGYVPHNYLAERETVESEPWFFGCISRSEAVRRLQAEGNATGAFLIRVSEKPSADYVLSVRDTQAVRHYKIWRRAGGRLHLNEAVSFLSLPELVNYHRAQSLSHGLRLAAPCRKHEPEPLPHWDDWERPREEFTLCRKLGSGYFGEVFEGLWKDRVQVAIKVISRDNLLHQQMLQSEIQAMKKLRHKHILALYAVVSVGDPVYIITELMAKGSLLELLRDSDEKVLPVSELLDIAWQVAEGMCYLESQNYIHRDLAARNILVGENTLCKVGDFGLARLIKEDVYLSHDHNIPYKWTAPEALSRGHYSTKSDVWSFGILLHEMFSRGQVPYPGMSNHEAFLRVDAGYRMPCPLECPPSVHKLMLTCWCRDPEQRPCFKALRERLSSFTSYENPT

Take `COc1c(Nc2ncc(Cl)c(N[C@H]3[C@@H](C(N)=O)[C@@H]4C=C[C@H]3C4)n2)ccc2c1CC[C@@H](N1CCOCC1)CC2`: the inhibition in series [1], in series [7] and in series [9] was > 90% throughout. Besides, the AUC in series [2] came to 21400 ng·h/mL; in series [10], 615 ng·h/mL. The Cmax in [3] stood at 880 ng/mL. For the same molecule, the Activity result in [4] was “Dose-dependent effect”. In addition, the Ratio in [5] is listed as 15. In addition, the outcome in series [6] was Active. The figures for the half-life in series [8] and in [13] were 6.2 h and 1.2 h, respectively. Besides, the clearance in series [11] was 17 mL/min/kg. The same molecule registered a concentration at 2 h in [12] of 1960 ng/mL. Also, the IC50 in series [14] came out at 29 nM; in series [15], 61 nM.
